Among the data in the array DNA melting data of Ke et al. (doi:10.1101/2024.01.08.574731) are folding enthalpy and Tm values, retold here.

The nature of data set [1]: folding enthalpy; higher = less favourable; fluorescence melt of hairpins on a sequencing array, two-state fit. The note with it: sodium 0.088 M. An outline of the steps:
(§1)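 Cy3 signals were normalised both to pre-quench Cy3 and to control constructs. They came from library hairpins carrying annealed Cy3 and quencher oligos on a sequenced MiSeq flow cell, imaged in 50 mM Na-HEPES pH 8.0, 25 mM NaCl, in 2.5 °C steps up to 60 °C. Bootstrapped two-state fits gave melting temperature and folding enthalpy, and four replicates were combined by inverse variance. Fitted temperatures were then raised by 9.35 °C to match UV melts.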

Data set [2] in a line: melting temperature; fluorescence melt of hairpins on a sequencing array, two-state fit, raised by 9.35 °C to match UV melts. The conditions noted are these: sodium 0.088 M. An outline of the steps:
as §1

As for GCAAGCGAAAGCTATTGC ((((((....)))..))), the folding enthalpy in data set [1] is -17.5 kcal/mol. For the same sequence, the Tm in data set [2] amounted to 42.8 °C.
Regarding GCAAGCGAAAGCTCATGC ((((((....)))..))), the folding enthalpy in data set [1] was -12.5 kcal/mol. Moreover, the Tm in data set [2] was 35.2 °C.
Take GCAAGCGAAAGCTGATGC ((((((....)))..))): the folding enthalpy in data set [1] was -16.3 kcal/mol. Besides, the Tm in data set [2] was determined as 45.7 °C.
Take GCAAGCGAAAGCTGCTGC ((((((....)))..))): in data set [1], the folding enthalpy was -19.5 kcal/mol. The Tm in data set [2] was 67.2 °C.
In the case of GCAAGCGAAAGCTTATGC ((((((....)))..))), the folding enthalpy in data set [1] is -14.7 kcal/mol. In addition, the Tm in data set [2] came to 39.8 °C.
For GCAAGCGAAAGCTTCTGC ((((((....)))..))), the folding enthalpy in data set [1] was -11.5 kcal/mol. Moreover, the Tm in data set [2] was determined as 42.1 °C.
Taken in the same sequence, the figures for GCAAGCGAAAGCTTGTGC ((((((....)))..))) were -16.9 kcal/mol and 66.7 °C.
As to GCAAGGCGAAAGCAGTGC (((..((....))..))), in data set [1], the folding enthalpy was -16.8 kcal/mol. For the same sequence, the Tm in data set [2] was 50.9 °C.
As to GCAAGGCGAAAGCCCTGC (((.(((....))).))), the folding enthalpy in data set [1] is -31.3 kcal/mol. The Tm in data set [2] is 50.7 °C.
With GCAAGGCGAAAGCCTCGC ((.((((....)))).)), in data set [1], the folding enthalpy was -18.4 kcal/mol. In addition, the Tm in data set [2] is 59.3 °C.
For GCAAGGCGAAAGCCTGGC ((.((((....)))).)), the folding enthalpy in data set [1] was -23.1 kcal/mol. For the same sequence, in data set [2], the Tm was found to be 68.9 °C.
Take GCAAGGCGAAAGCTCTGC (((..((....))..))): the folding enthalpy in data set [1] was -21.5 kcal/mol. Also, the Tm in data set [2] was 43.7 °C.
Taken in the same sequence, the figures for GCAAGGCGAAAGCTGTGC (((..((....))..))) were -18.1 kcal/mol and 52.8 °C.
Taken in the same sequence, the figures for GCAAGGCGAAAGCTTGGC ((.(.((....)).).)) were -17.9 kcal/mol and 44 °C.
With GCAAGGGGAAACCCTCAC (..((((....))))..), the folding enthalpy in data set [1] is -9.15 kcal/mol. In addition, the Tm in data set [2] was 25.2 °C.
For the sequence GCAAGGGGAAACCTTTGC ((((.((....)).)))), the folding enthalpy in data set [1] is -30.8 kcal/mol. Also, in data set [2], the Tm came out at 47.6 °C.
Taken in the same sequence, the figures for GCAAGGGGAAACTCTTGC (((((.(....).))))) were -45.3 kcal/mol and 50.1 °C.
Taken in the same sequence, the figures for GCAAGTCGAAAGACATGC (((.(((....))).))) were -29.1 kcal/mol and 52.7 °C.
In the case of GCAAGTGGAAACACTCGC ((.((((....)))).)), the folding enthalpy in data set [1] is -25.4 kcal/mol. The Tm in data set [2] is 44.3 °C.
Taken in the same sequence, the figures for GCAAGTGGAAACACTTAC (.(((((....))))).) were -18.7 kcal/mol and 34.6 °C.
Taken in the same sequence, the figures for GCAATACGAAAGTAATGC (((.(((....))).))) were -37.4 kcal/mol and 47.4 °C.
As for GCAATACGAAAGTACTGC (((.(((....))).))), in data set [1], the folding enthalpy was -31.3 kcal/mol. Further, in data set [2], the Tm was found to be 43.9 °C.
Taken in the same sequence, the figures for GCAATAGGAAACTATCGC ((.((((....)))).)) were -18.6 kcal/mol and 33.9 °C.
Taken in the same sequence, the figures for GCAATAGGAAACTATTGC (((((((....))))))) were -45.8 kcal/mol and 56 °C.
Taken in the same sequence, the figures for GCAATAGGAAACTGTTGC ((((.((....)).)))) were -33 kcal/mol and 47.4 °C.
As for GCAATATCGAAAGATTGC (((..(((....)))))), the folding enthalpy in data set [1] is -25.5 kcal/mol. In addition, in data set [2], the Tm is 39.5 °C.
GCAATCCCGAAAGGGTGC (((..(((....)))))): the folding enthalpy in data set [1] is -19.1 kcal/mol. The Tm in data set [2] turned out to be 46.6 °C.
As to GCAATCGAAAGATATTGC ((((((....)))..))), the folding enthalpy in data set [1] was -18.7 kcal/mol. In addition, in data set [2], the Tm came out at 35.5 °C.
For GCAATCGAAAGATGATGC ((((((....)))..))), the folding enthalpy in data set [1] was -18.6 kcal/mol. Also, the Tm in data set [2] amounted to 32.5 °C.
For GCAATCGAAAGATGTGC ((((((....))).))), the folding enthalpy in data set [1] was -25.5 kcal/mol. Besides, in data set [2], the Tm worked out at 39.5 °C.
Consider GCAATCGAAAGATGTTGC ((((((....)))..))), for which, in data set [1], the folding enthalpy is -15.9 kcal/mol. Moreover, the Tm in data set [2] worked out at 34.6 °C.
Turning to GCAATCGAAAGATTATGC ((((((....)))..))), in data set [1], the folding enthalpy was -17.5 kcal/mol. Further, the Tm in data set [2] was 32.8 °C.
With GCAATGACGAAAGTCTGC (((..(((....)))))), in data set [1], the folding enthalpy was -19.4 kcal/mol. In data set [2], the Tm is 42 °C.
Taken in the same sequence, the figures for GCAATGCGAAAGCAAAGC ((..(((....)))..)) were -14.6 kcal/mol and 38 °C.
Take GCAATGCGAAAGCATCGC ((.((((....)))).)): the folding enthalpy in data set [1] was -21.4 kcal/mol. In addition, the Tm in data set [2] is 58.1 °C.
Taken in the same sequence, the figures for GCAATGCGAAAGCATGGC ((.((((....)))).)) were -34 kcal/mol and 65.2 °C.
GCAATGCGAAAGCGGTGC (((..((....))..))): the folding enthalpy in data set [1] was -21.7 kcal/mol. Also, the Tm in data set [2] was found to be 56.6 °C.
Consider GCAATGCGAAAGCGTCGC ((.(.((....)).).)), for which, in data set [1], the folding enthalpy was -19.3 kcal/mol. In data set [2], the Tm came to 45.4 °C.
Taken in the same sequence, the figures for GCAATGCGAAAGCTGTGC (((..((....))..))) were -20.6 kcal/mol and 48.4 °C.
Taken in the same sequence, the figures for GCAATGGGAAACCATCGC ((.((((....)))).)) were -28.8 kcal/mol and 42.1 °C.
Taken in the same sequence, the figures for GCAATTGGAAACAATTAC (.(((((....))))).) were -15.1 kcal/mol and 30.6 °C.
On to GCAATTGGAAACAATTGC (((((((....))))))), for which, in data set [1], the folding enthalpy is -43.9 kcal/mol. For the same sequence, in data set [2], the Tm is 58.9 °C.
Taken in the same sequence, the figures for GCACAAACGAAAGTTTGC (((..(((....)))))) were -11.2 kcal/mol and 39.7 °C.
Taken in the same sequence, the figures for GCACAAGGAAACTTGTGC (((((((....))))))) were -33.7 kcal/mol and 67.4 °C.
Taken in the same sequence, the figures for GCACACGAAAGTGATGC ((((((....))).))) were -33.1 kcal/mol and 54.5 °C.
Take GCACACGAAAGTGCATGC ((((((....)))..))): the folding enthalpy in data set [1] was -14.4 kcal/mol. In data set [2], the Tm was 42.1 °C.
Take GCACACGAAAGTGCTTGC ((((((....)))..))): the folding enthalpy in data set [1] was -20.8 kcal/mol. Further, the Tm in data set [2] amounted to 53.6 °C.
Taken in the same sequence, the figures for GCACACGAAAGTGGGTGC ((((((....)))..))) were -24.1 kcal/mol and 53.5 °C.
Taken in the same sequence, the figures for GCACACGAAAGTGTATGC ((((((....)))..))) were -15.1 kcal/mol and 45.8 °C.
Taken in the same sequence, the figures for GCACACGAAAGTGTTTGC ((((((....)))..))) were -13.7 kcal/mol and 39.6 °C.
As for GCACAGCGAAAGCAGAGC ((.(.((....)).).)), the folding enthalpy in data set [1] is -13.7 kcal/mol. Further, the Tm in data set [2] came out at 47.3 °C.
Taken in the same sequence, the figures for GCACAGCGAAAGCGGCGC ((.(.((....)).).)) were -28.6 kcal/mol and 63.7 °C.
Take GCACAGCGAAAGCTCGGC ((..(((....)))..)): the folding enthalpy in data set [1] is -15.2 kcal/mol. In addition, in data set [2], the Tm stood at 38.4 °C.
Turning to GCACAGCGAAAGCTGAGC ((.((((....)))).)), the folding enthalpy in data set [1] was -17.2 kcal/mol. Further, the Tm in data set [2] was 63.4 °C.
